Substrate in data set [1]: O=C(O)CC(=O)C(=O)O
Kind of data set: Binding affinity to Mycobacterium tuberculosis wild type CitA expressed in Escherichia coli cells assessed as Vmax by Michaelis-Menten analysis. The gist of the method:
(§1)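 His-tagged CitA (wild type or variant) was expressed in E. coli, purified by cobalt affinity and size exclusion, then dialysed against 20 mM Tris pH 8.0. Activity was measured by DTNB (300 μM) thiol detection of released CoA at 412 nm, with OAA and AcCoA substrates and 10 nM enzyme, in 50 mM Tris pH 8.0 at 25 °C. A no-enzyme control was run. Triplicate runs were fitted to Michaelis–Menten.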

Substrate in data set [2]: O=C(O)CC(=O)C(=O)O
Kind of data set: Binding affinity to Mycobacterium tuberculosis wild type CitA expressed in Escherichia coli cells assessed as Kcat/Km by Michaelis-Menten analysis. The essentials:
as §1

Substrate in data set [3]: O=C(O)CC(=O)C(=O)O
Put plainly: Binding affinity to Mycobacterium tuberculosis wild type CitA expressed in Escherichia coli cells assessed as catalytic constant by Michaelis-Menten analysis. The gist of the method: as §1

Substrate in data set [4]: O=C(O)CC(=O)C(=O)O
Kind of data set: Binding affinity to Mycobacterium tuberculosis wild type CitA expressed in Escherichia coli cells assessed as apparent Km by Michaelis-Menten analysis. The gist of the method:
as §1

B1: Putative citrate synthase 2 (Mycobacterium tuberculosis), P9WPD3 (protein)
chain: MTVVPENFVPGLDGVVAFTTEIAEPDKDGGALRYRGVDIEDLVSQRVTFGDVWALLVDGNFGSGLPPAEPFPLPIHSGDVRVDVQAGLAMLAPIWGYAPLLDIDDATARQQLARASVMALSYVAQSARGIYQPAVPQRIIDECSTVTARFMTRWQGEPDPRHIEAIDAYWVSAAEHGMNASTFTARVIASTGADVAAALSGAIGAMSGPLHGGAPARVLPMLDEVERAGDARSVVKGILDRGEKLMGFGHRVYRAEDPRARVLRAAAERLGAPRYEVAVAVEQAALSELRERRPDRAIETNVEFWAAVVLDFARVPANMMPAMFTCGRTAGWCAHILEQKRLGKLVRPSAIYVGPGPRSPESVDGWERVLTTA
Consider B1, for which, in data set [1], the maximum rate (Vmax) was determined as 3.4 µM/min. The catalytic efficiency (kcat/Km) in data set [2] came to 400000 M⁻¹ s⁻¹. Besides, the kcat in data set [3] was found to be 5.67 s⁻¹. For the same protein, the Km in data set [4] was determined as 14.3 µM.

Values taken from ChEMBL document CHEMBL5257161, “Mycobacterium tuberculosis CitA activity is modulated by cysteine oxidation and pyruvate binding” (RSC Med Chem, 2023).
